Laboratory results from ChEMBL document CHEMBL1817606, “3-benzhydryl-4-piperidones as novel neurokinin-1 receptor antagonists and their efficient synthesis” (Bioorg Med Chem, 2011).
Active and inactive are the calls of the source. No cut-off for these calls is given here.

Each compound was assayed against T1, Substance-P receptor (Homo sapiens, UniProt P25103) (assay: Displacement of [125I]BH-SP from human tachykinin NK1 receptor expressed in IM9 cells after 30 mins by scintillation counting). Details: not given.
Type: cell-based, IM-9
Method in brief: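 Membranes from IM-9 cells grown 3 days, homogenized in 50 mM Tris-HCl pH 7.4 with NaCl, KCl, EDTA and protease inhibitors, spun at 40,000g for 20 min, then resuspended in a Tris buffer with 0.02% BSA and 3 mM MnCl2. Nonspecific binding was defined with 2 × 10^-6 M SP. Bound ligand was collected on GF/C filters, washed three times and counted.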

T1 sequence (P25103 whole entry): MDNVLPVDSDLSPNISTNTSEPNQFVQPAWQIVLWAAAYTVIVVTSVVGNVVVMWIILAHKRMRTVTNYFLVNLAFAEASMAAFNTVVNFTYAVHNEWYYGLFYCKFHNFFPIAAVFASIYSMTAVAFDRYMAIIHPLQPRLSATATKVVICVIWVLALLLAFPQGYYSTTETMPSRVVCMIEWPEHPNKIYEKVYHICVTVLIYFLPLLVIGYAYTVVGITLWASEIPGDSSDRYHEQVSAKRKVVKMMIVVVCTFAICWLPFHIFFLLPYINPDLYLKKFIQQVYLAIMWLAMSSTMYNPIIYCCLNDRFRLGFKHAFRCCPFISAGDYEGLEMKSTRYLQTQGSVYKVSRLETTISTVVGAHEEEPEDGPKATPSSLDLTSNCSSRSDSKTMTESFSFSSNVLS

Row | SMILES | IC50
1 | O=C1CCN(Cc2ccccc2O)CC1C(c1ccc(F)cc1)c1ccc(F)cc1 (racemic) | 280 nM
2 | COc1ccc([N+](=O)[O-])cc1CN1CCC(=O)C(C(c2ccccc2)c2ccccc2)C1 (racemic) | 2.6 nM
3 | COc1ccc(N)cc1CN1CCC(=O)C(C(c2ccccc2)c2ccccc2)C1 (racemic) | 5.9 nM
4 | O=C1CCN(Cc2cccc(C(F)(F)F)c2)CC1C(c1ccc(F)cc1)c1ccc(F)cc1 (racemic) | 270 nM
5 | COc1cccc(OC)c1CN1CCC(=O)C(C(c2ccc(F)cc2)c2ccc(F)cc2)C1 (racemic) | 2.3 nM
6 | COc1ccc(Br)cc1CN1CCC(=O)C(C(c2ccc(F)cc2)c2ccc(F)cc2)C1 (single isomer, unassigned; (+)) | 1.5 nM
7 | COc1ccc(OC)c(CN2CCC(=O)C(C(c3ccc(F)cc3)c3ccc(F)cc3)C2)c1 (racemic) | 3.1 nM
8 | COc1ccccc1CN1CCC(=O)C(C(c2ccc(F)cc2)c2ccc(F)cc2)C1 (racemic) | 6.6 nM
9 | O=C1CCN(Cc2ccccc2)CC1C(c1ccc(F)cc1)c1ccc(F)cc1 (racemic) | 97 nM
10 | O=C1CCN(Cc2ccccc2)CC1C(c1ccccc1)c1ccccc1 (racemic) | 97 nM
11 | COc1ccc(OC(F)(F)F)cc1CN1CCC(=O)C(C(c2ccc(F)cc2)c2ccc(F)cc2)C1 (racemic) | 0.81 nM
12 | COc1cccc(CN2CCC(=O)C(C(c3ccc(F)cc3)c3ccc(F)cc3)C2)c1 (racemic) | 31 nM
13 | COc1ccc(F)cc1CN1CCC(=O)C(C(c2ccc(F)cc2)c2ccc(F)cc2)C1 (racemic) | 4 nM
14 | O=C1CCN(Cc2ccccc2F)CC1C(c1ccc(F)cc1)c1ccc(F)cc1 (racemic) | 46 nM
15 | O=C1CCN(Cc2ccccc2)CC1C(c1ccc(Cl)cc1)c1ccc(Cl)cc1 (racemic) | 97 nM
16 | O=C1CCN(Cc2ccccc2-c2ccccc2)CC1C(c1ccc(F)cc1)c1ccc(F)cc1 (racemic) | 14 nM

Second part, the compound after the results:

Row | IC50 | SMILES
17 | 9.5 nM | COc1ccc(CN2CCC(=O)C(C(c3ccc(F)cc3)c3ccc(F)cc3)C2)c(OC)c1 (racemic)
18 | 6.1 nM | N#Cc1ccccc1CN1CCC(=O)C(C(c2ccc(F)cc2)c2ccc(F)cc2)C1 (racemic)
19 | 55 nM | COc1cccc(CN2CCC(=O)C(C(c3ccc(F)cc3)c3ccc(F)cc3)C2)c1OC (racemic)
20 | 15 nM | COc1ccc(NC(C)=O)cc1CN1CCC(=O)C(C(c2ccccc2)c2ccccc2)C1 (racemic)
21 | 4.9 nM | O=C1CCN(Cc2ccccc2C(F)(F)F)CC1C(c1ccc(F)cc1)c1ccc(F)cc1 (racemic)
22 | 18 nM | O=C1CCN(Cc2ccccc2[N+](=O)[O-])CC1C(c1ccc(F)cc1)c1ccc(F)cc1 (racemic)
23 | 1.1 nM | COc1ccc(Br)cc1CN1CCC(=O)C(C(c2ccc(F)cc2)c2ccc(F)cc2)C1 (racemic) [listing 1 of 2 here]
24 | 220 nM | O=C1CCN(Cc2ccc(C(F)(F)F)cc2)CC1C(c1ccc(F)cc1)c1ccc(F)cc1 (racemic)
25 | 77 nM | COc1ccc(CN2CCC(=O)C(C(c3ccc(F)cc3)c3ccc(F)cc3)C2)cc1 (racemic)

These compounds were tested against T1, Substance-P receptor (assay: Displacement of [125I]BH-SP from human tachykinin NK1 receptor expressed in IM9 cells at 10^-7 M after 30 mins by scintillation counting). Details: IM-9.
Type: cell-based

Row | SMILES | inhibition
26 | O=C1CCNCC1C(c1ccccc1)c1ccccc1 (racemic) | 17.6%
27 | O=C1CCN(Cc2ccccc2)CC1C(c1ccc(F)cc1)c1ccc(F)cc1 (racemic) | 81.7%
28 | O=C1CCN(Cc2ccccc2)CC1C(c1ccccc1)c1ccccc1 (racemic) | 81.7%
29 | O=C1CCN(Cc2ccccc2)CC1C(c1ccc(Cl)cc1)c1ccc(Cl)cc1 (racemic) | 81.7%

Further lines, results first:

Row | inhibition | SMILES
30 | -0.6% | O=C1CN(Cc2ccccc2)CC1C(c1ccccc1)c1ccccc1 (racemic)
31 | 9.7% | O=C1CN(Cc2ccccc2)CCC1C(c1ccccc1)c1ccccc1 (racemic)
32 | 32.9% | O=C1CCN(Cc2cc(C(F)(F)F)cc(C(F)(F)F)c2)CC1C(c1ccc(F)cc1)c1ccc(F)cc1 (racemic)
33 | 54.3% | O=C1CCN(CCc2ccccc2)CC1C(c1ccccc1)c1ccccc1 (racemic)
34 | 31.1% | O=C1CCN(Cc2ccccc2)CC1C1c2ccccc2C=Cc2ccccc21 (racemic)
35 | 29.8% | O=C1CCN(Cc2ccccc2)CC1C1c2ccccc2Oc2ccccc21 (racemic)
36 | -2% | O=C1CCN(Cc2ccccc2)CC1=C(c1ccccc1)c1ccccc1

These compounds were tested on Cavia porcellus (assay: Inhibition of capsaicin-induced plasma extravasation in trachea of po dosed guinea pig). Details: not given.
Type: functional, organism-based

Row | SMILES | inhibition
37 | COc1ccc(NS(C)(=O)=O)cc1CN1CCC(=O)C(C(c2ccccc2)c2ccccc2)C1 (racemic) | inactive
38 | COc1ccc(OC(F)(F)F)cc1CN1CCC(=O)C(C(c2ccccc2)c2ccccc2)C1 (racemic) | inactive
39 | COc1ccc(Br)cc1CN1CCC(=O)C(C(c2ccc(F)cc2)c2ccc(F)cc2)C1 (racemic) [listing 2 of 2 here] | inactive
40 | COc1ccc(C(C)C)cc1CN1CCC(=O)C(C(c2ccccc2)c2ccccc2)C1 (racemic) | inactive

These compounds were tested on Cavia porcellus (assay: Inhibition of capsaicin-induced plasma extravasation in trachea of iv dosed guinea pig). Details: not given.
Type: functional, organism-based

Row | SMILES | inhibition
41 | COc1ccc(NS(C)(=O)=O)cc1CN1CCC(=O)C(C(c2ccccc2)c2ccccc2)C1 (racemic) | inactive
42 | COc1ccc(OC(F)(F)F)cc1CN1CCC(=O)C(C(c2ccccc2)c2ccccc2)C1 (racemic) | inactive
43 | COc1ccc(Br)cc1CN1CCC(=O)C(C(c2ccc(F)cc2)c2ccc(F)cc2)C1 (racemic) [listing 2 of 2 here] | inactive
44 | COc1ccc(C(C)C)cc1CN1CCC(=O)C(C(c2ccccc2)c2ccccc2)C1 (racemic) | inactive
